Assay results reported in publication PMC11310838 (RSC Advances, 2024).

Experiments:
Experiment in all cases: Sulforhodamine B
[1] = system: MCF7 cell line; type: cell-based, human; details: for inhibition at 100 µM: Homo sapiens, MCF7, 48 h, read-out: Percentage of cell growth inhibition at [100 μM] MCF7
How it was run: (§1)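 Carcinoma lines came from the National Cancer Institute, Cairo, and were grown as monolayers in DMEM with 10% FBS and 1% penicillin–streptomycin. Final DMSO was ≤0.1% (v/v). Cells were treated for 48 h either at a single 100 μM dose (% growth inhibition) or at 0, 6.25, 12.5, 25 and 50 μM. SRB staining was read at 570 nm as % viability. IC50 came from dose–response curve fitting.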

[2] = system: HEPG2 cell line; type: cell-based, human; details: for inhibition at 100 µM: Homo sapiens, HepG2, 48 h, read-out: Percentage of cell growth inhibition at [100 μM] HEPG2
How it was run: as §1

[3] = system: HDF cell line (Human Dermal Fibroblasts); type: cell-based; details: 48 h; for inhibition at 100 µM: Homo sapiens, HDF, read-out: Percentage of cell growth inhibition at [100 μM] HDF
How it was run: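 Normal human dermal fibroblasts came from the National Cancer Institute, Cairo. Final DMSO was ≤0.1% (v/v). Cells were exposed to the test compound at a single 100 μM dose for 48 h. Growth inhibition was measured by the sulforhodamine-B method, with absorbance read at 570 nm and expressed as percentage of cell viability.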

[4] = system: HCT116 cell line; type: cell-based, human; details: for inhibition at 100 µM: Homo sapiens, HCT-116, 48 h, read-out: Percentage of cell growth inhibition at [100 μM] HCT116
How it was run: as §1

[5] = single dose 100 μM, 48 h, SRB, mean ± SD

IC50 ([1]; read-out: IC50 (μM) ± SD MCF7, 48 h treatment, SRB) [µM] | IC50 ([2]; read-out: IC50 (μM) ± SD HEPG2, 48 h treatment, SRB) [µM] | IC50 ([4]; read-out: IC50 (μM) ± SD HCT116, 48 h treatment, SRB) [µM] | Structure (SMILES) | inhibition at 100 µM [1] [%] | inhibition at 100 µM [2] [%] | inhibition at 100 µM [3] [%] | inhibition at 100 µM [4] [%] | Percentage of cell growth inhibition at [100 μM] MCF7 [1, 5] [%] | Percentage of cell growth inhibition at [100 μM] HEPG2 [2, 5] [%] | Percentage of cell growth inhibition at [100 μM] HDF ([3]; single dose 100 μM, SRB, normal cells, mean ± SD) [%] | Percentage of cell growth inhibition at [100 μM] HCT116 [4, 5] [%]
 |  |  | NC(=S)NN=Cc1ccc(OCC(=O)N2CCN(C(=O)COc3ccc(C=NNC(N)=S)cc3)CC2)cc1 [Compound 7a, 1,1′-(Piperazine-1,4-diyl)bis(2-(4-(2-carbamothioylhydrazono)methylphenoxy)ethanone)] | 85.3 ± 5.2 | 83.3 ± 7.47 | 45.1 ± 30.1 | 86.2 ± 5.33 |  |  |  | 
 |  |  | Cc1nc(NN=Cc2ccc(OCC(=O)N3CCN(C(=O)COc4ccc(C=NNc5nc(C)c(N=Nc6ccc(F)cc6)s5)cc4)CC3)cc2)sc1N=Nc1ccc(F)cc1 [Compound 9c, 1,1′-(Piperazine-1,4-diyl)bis(2-(4-(((4-methyl-5-(4-fluorophenylazo)thiazol-2-yl)hydrazono)-methyl)phenoxy)ethanone)] | 90.3 ± 1.3 | 77.2 ± 3.1 | 67.7 ± 11.5 | 87.2 ± 4.53 |  |  |  | 
 |  |  | Cc1nc(NN=Cc2ccc(OCC(=O)N3CCN(C(=O)COc4ccc(C=NNc5nc(C)c(N=Nc6ccc(Cl)cc6)s5)cc4)CC3)cc2)sc1N=Nc1ccc(Cl)cc1 [Compound 9d, 1,1′-(Piperazine-1,4-diyl)bis(2-(4-(((4-methyl-5-(4-chlorophenylazo)thiazol-2-yl)hydrazono)-methyl)phenoxy)ethanone)] | 90.5 ± 1.99 | 73.1 ± 5.28 | 57.7 ± 18 | 89.1 ± 2.04 |  |  |  | 
 |  |  | Cc1ccc(N=Nc2sc(NN=Cc3ccccc3OCC(=O)N3CCN(C(=O)COc4ccccc4C=NNc4nc(C)c(N=Nc5ccc(C)cc5)s4)CC3)nc2C)cc1 [Compound 9f, 1,1′-(Piperazine-1,4-diyl)bis(2-(2-(((4-methyl-5-(4-tolylazo)thiazol-2-yl)hydrazono)methyl)-phenoxy)ethanone)] | 85.5 ± 2.11 | 93.5 ± 2.07 | 78.3 ± 3.64 | 85.4 ± 6.41 |  |  |  | 
 |  |  | Cc1nc(NN=Cc2ccccc2OCC(=O)N2CCN(C(=O)COc3ccccc3C=NNc3nc(C)c(N=Nc4ccc(F)cc4)s3)CC2)sc1N=Nc1ccc(F)cc1 [Compound 9g, 1,1′-(Piperazine-1,4-diyl)bis(2-(2-(((4-methyl-5-(4-fluorophenylazo)thiazol-2-yl)hydrazono)-methyl)phenoxy)ethanone)] | 88.7 ± 4.11 | 91.8 ± 3.29 | 71.1 ± 21.6 | 80.6 ± 7.04 |  |  |  | 
 |  |  | Cc1nc(NN=Cc2ccccc2OCC(=O)N2CCN(C(=O)COc3ccccc3C=NNc3nc(C)c(N=Nc4ccc(Cl)cc4)s3)CC2)sc1N=Nc1ccc(Cl)cc1 [Compound 9h, 1,1′-(Piperazine-1,4-diyl)bis(2-(2-(((4-methyl-5-(4-chlorophenylazo)thiazol-2-yl)hydrazono)-methyl)phenoxy)ethanone)] | 81 ± 7.44 | 84 ± 3.07 | 56 ± 23.6 | 77.7 ± 8.59 |  |  |  | 
 |  |  | Cc1nc(NN=Cc2ccccc2OCC(=O)N2CCN(C(=O)COc3ccccc3C=NNc3nc(C)c(N=Nc4ccc([N+](=O)[O-])cc4)s3)CC2)sc1N=Nc1ccc([N+](=O)[O-])cc1 [Compound 9j, 1,1′-(Piperazine-1,4-diyl)bis(2-(2-(((4-methyl-5-(4-nitrophenylazo)thiazol-2-yl)hydrazono)-methyl)phenoxy)ethanone)] | 71.4 ± 20.5 | 83.1 ± 7.22 | 12 ± 6.04 | 87.7 ± 4.3 |  |  |  | 
 |  |  | O=C(COc1ccc(C=NN=c2sc(-c3ccccc3)nn2-c2ccccc2)cc1)N1CCN(C(=O)COc2ccc(C=NN=c3sc(-c4ccccc4)nn3-c3ccccc3)cc2)CC1 [Compound 13a, 1,1′-(Piperazine-1,4-diyl)bis(2-(4-(((3,5-diphenyl-1,3,4-thiadiazol-2(3H)-ylidene)hydrazono)-methyl)phenoxy)ethanone)] | 88.2 ± 1.88 | 71.4 ± 4.92 | 52.5 ± 14.8 | 78.1 ± 5.78 |  |  |  | 
 |  |  | O=C(COc1ccccc1C=NN=c1sc(-c2ccccc2)nn1-c1ccccc1)N1CCN(C(=O)COc2ccccc2C=NN=c2sc(-c3ccccc3)nn2-c2ccccc2)CC1 [Compound 13c, 1,1′-(Piperazine-1,4-diyl)bis(2-(2-(((3,5-diphenyl-1,3,4-thiadiazol-2(3H)-ylidene)hydrazono)-methyl)phenoxy)ethanone)] | 86.2 ± 1.83 | 68.8 ± 12.7 | 60.8 ± 3.09 | 76.4 ± 5.38 |  |  |  | 
 |  |  | O=C(COc1ccccc1C=NN=c1sc(-c2ccc(Cl)cc2)nn1-c1ccccc1)N1CCN(C(=O)COc2ccccc2C=NN=c2sc(-c3ccc(Cl)cc3)nn2-c2ccccc2)CC1 [Compound 13d, 1,1′-(Piperazine-1,4-diyl)bis(2-(2-(((5-(4-chlorophenyl)-3-phenyl-1,3,4-thiadiazol-2(3H)-ylidene)-hydrazono)methyl)phenoxy)ethanone)] | 86.4 ± 2.56 | 80 ± 3.39 | 64 ± 10.8 | 88.9 ± 1.38 |  |  |  | 
 |  |  | O=C(COc1ccc(C=NN=c2[nH]c(-c3ccccc3)cs2)cc1)N1CCN(C(=O)COc2ccc(C=NN=c3[nH]c(-c4ccccc4)cs3)cc2)CC1 [Compound 15a, 1,1′-(Piperazine-1,4-diyl)bis(2-(4-(((4-phenylthiazol-2(3H)-ylidene)hydrazineylidene)methyl)-phenoxy)ethanone)] | 87.3 ± 1.63 | 67.9 ± 7.03 | 50.2 ± 21.5 | 78.1 ± 6.5 |  |  |  | 
 |  |  | COc1ccc(-c2csc(=NN=Cc3ccc(OCC(=O)N4CCN(C(=O)COc5ccc(C=NN=c6[nH]c(-c7ccc(OC)cc7)cs6)cc5)CC4)cc3)[nH]2)cc1 [Compound 15b, 1,1′-(Piperazine-1,4-diyl)bis(2-(4-(((4-(4-methoxyphenyl)thiazol-2(3H)-ylidene)hydrazineylidene)-methyl)phenoxy)ethanone)] | 50.6 ± 10.2 | 83.4 ± 9.48 | 48 ± 48.5 | 21.8 ± 16.5 |  |  |  | 
 |  |  | O=C(COc1ccc(C=NN=c2[nH]c(-c3cc4ccccc4oc3=O)cs2)cc1)N1CCN(C(=O)COc2ccc(C=NN=c3[nH]c(-c4cc5ccccc5oc4=O)cs3)cc2)CC1 [Compound 15e, 1,1′-(Piperazine-1,4-diyl)bis(2-(4-(((4-(coumarin-3-yl)thiazol-2(3H)-ylidene)hydrazineylidene)-methyl)phenoxy)ethanone)] | 68.4 ± 7.33 | 74.4 ± 4.88 | 68.1 ± 10.1 | 73.9 ± 4.08 |  |  |  | 
 |  |  | O=C(COc1ccccc1C=NN=c1[nH]c(-c2cc3ccccc3oc2=O)cs1)N1CCN(C(=O)COc2ccccc2C=NN=c2[nH]c(-c3cc4ccccc4oc3=O)cs2)CC1 [Compound 15h, 1,1′-(Piperazine-1,4-diyl)bis(2-(2-(((4-(coumarin-3-yl)thiazol-2(3H)-ylidene)hydrazineylidene)-methyl)phenoxy)ethanone)] | 46.7 ± 11.3 | 70.1 ± 8.68 | 44 ± 51.5 | 36.4 ± 13.8 |  |  |  | 
7.59 ± 1.4 | 8.42 ± 1.7 | 7.7 ± 1.5 | COc1cccc2c1C(=O)c1c(O)c3c(c(O)c1C2=O)C[C@@](O)(C(=O)CO)C[C@@H]3O[C@H]1C[C@H](N)[C@H](O)[C@H](C)O1 [DOX, reference compound] |  |  |  |  | 86.37 ± 1.82 | 89.09 ± 0.63 | 30.53 ± 9.75 | 82.77 ± 2.98
